Fewer inactive variants are shown than the library holds.
B1: tRNA (parent)
chain: GUUCCGUUGGCGUAAUGGUAACGCGUCUCCCUCCUAAGGAGAAGACUGCGGGUUCGAGUCCCGUACGGAACG

Variants of: B1
Assay: yeast fitness relative to wild type (ratio to wild type); higher = fitter; tRNA-Arg(CCU), competitive growth, 37 C, YPD
Method in brief: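 For this measurement, the tRNA-Arg(CCU) gene was varied by chemical synthesis at a 3% per-site mutation rate across 69 sites, and each variant was placed at the native genomic locus in Saccharomyces cerevisiae. The pooled strains went through a 24-hour competition in YPD at 37°C in six parallel replicates, with amplicons from start and end populations read by 100-nucleotide paired-end sequencing. Darwinian fitness relative to wild type followed from the change in each genotype's frequency. Genotypes needed ≥ 100 starting reads, and estimates < 0.5 were set to 0.5.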

Variant	yeast fitness
A14G A43U A65U	0.748
C4U C30A A70U	0.799
U16A G39A A42G C55A C62A C66U	0.528
U3A C49A U53G A57U	0.798
C5A A14C A36G G39C C46A A65C	≤ 0.5
G12A C31U G41A	0.686
G17A A37G A43C	≤ 0.5
G10C U35A A37U A43G	≤ 0.5
C11U A40G C46A	0.792
C24G A36G A45G C61A A70G	≤ 0.5
C4A C11U G39C A45C	≤ 0.5
C11U U13G A21G U26C C27G G48C G67A	≤ 0.5
C5U U16C C24U A42C A57U	≤ 0.5
C29A C30U C49U	≤ 0.5
A14U U16A C33G A45C A69U	≤ 0.5
U2A G6A U7C G25A A36U C60A C62G	≤ 0.5
A57U A70G	0.753
G17A C29U C33U C60G	0.594
G17A C49U C62A	≤ 0.5
A15C C22G A43C G50A	0.556
A43G G48A	0.933
A45U C62A	0.655
A42U G44A G51A	0.669
U2C A20U A40U C62A C66A	≤ 0.5

Variant	yeast fitness
C4G G9C C22A G67A	≤ 0.5
G6A G9C C11G C34U	≤ 0.5
U2C C22G C31U C60U C61U	0.527
C46A C61A	0.758
C4G U7A G9A C11U C55U	≤ 0.5
G17C C66A	0.575
A21U U59A A69C	≤ 0.5
U19G U32C	1.04
G23C C27A A45G G51C G63A G68A	≤ 0.5
U3G G17A C30U A57U	≤ 0.5
A15G A20U A45U	≤ 0.5
A37C A65C	0.797
C4A A42G U64A	≤ 0.5
C34U U54C A70U	≤ 0.5
C11G C27G C30G A70C	0.689
C5U A21G U26A	0.738
U2A U16C C30A	0.558
C4A C5U G52C C61G	≤ 0.5
C29A U59C	0.688
C11A U28G C34U G67A	≤ 0.5
C31U C34A C61G	≤ 0.5
C11A U19A C29A U32A U54C C55G C60G	≤ 0.5
U7C C24U	0.855
U8G C22U G23A C24G A43U	≤ 0.5

Variant	yeast fitness
C24A C31A C33A C60A	≤ 0.5
U3A C4U U7A C24U U35C C49U C61G	≤ 0.5
C61G G67A	0.592
C22U C66U	0.762
G48C G51C U53A C66A	≤ 0.5
A15G A21C C33G A43U	0.57
U2G A42U U64G	≤ 0.5
U3A C31U A40C G48A G68C	≤ 0.5
U19A C22U	0.709
A20G C24A	0.56
A20G C66G	0.809
C34G C66U	0.634
U28A C33G A36U A40G U54C	0.528
U7C U64G A69C	0.603
U7G A43G C46G A69U	≤ 0.5
A43U G58U	0.694
U2A C30U A57G	≤ 0.5
G38A C49U	1.03
A15C U26A	0.523
C11G G18C A20U C33G C34G G50C	0.632
C4A U47G	0.686
A15G U35A G52A U59C C66A G67A	≤ 0.5
U35C G41A A70G	0.689
G10C A15U A37U A45C G52C	0.606

Variant	yeast fitness
C4U G18C C49U C61A	≤ 0.5
C24A C31U C55A C60A	≤ 0.5
C5G A20U A21G C22G U35A G44A C55U C60G U64A G67A	0.649
A15U C30G G50A	≤ 0.5
U7A G23A C29A C55A	≤ 0.5
C4U G17C	0.709
C62A G63C	0.661
G12A C33G G39C A69C	≤ 0.5
U3G C27U U35G A42U	≤ 0.5
C31A A57G C61U	≤ 0.5
A15U A36G C55G G56A	0.535
C11G C49U A70G	0.573
G38C G41C G50U A65G	≤ 0.5
A42C G48C	0.763
U16A C24U G44C C61U	0.66
U2A C27A	0.894
A37U A45U U47C	≤ 0.5
A20G U28A A37G C55G	0.578
C11G C34U C55U	≤ 0.5
U13A C33G C55A	≤ 0.5
C4U C66U A70C	0.83
G39A A70C	1.04
U3G U19G	0.641
G17A C27G U59A C66A	≤ 0.5

Variant	yeast fitness
U3C U47G U64A	≤ 0.5
G6C C22U	0.706
G41A A45U	1.01
U13A A21U G58C G68C	0.857
U16C C34A G41A	≤ 0.5
C30A C46A G56A A69U	≤ 0.5
A21U G51A	0.751
G6C A14C C27U	0.539
U13A C31A A42G G67A A69U	≤ 0.5
U28A C30U C66U	≤ 0.5
C11G U26A U35A	≤ 0.5
C11U U28A U54C	≤ 0.5
C29A C49G	0.623
G18A G25A C49U C62U	≤ 0.5
A15U G50A C55G	0.666
C5A G41A A70G	0.604
C24U A40U C55U U59A	0.548
G38C A43U	0.769
A15C A20G C29G	≤ 0.5
C11G G18A G44U A65C	≤ 0.5
U64A A70U	0.884
U28G C33G A45C	0.607
U16G U26C C49G	≤ 0.5
C4U U26A C31G	0.603

Variant	yeast fitness
G12C A14U C61G U64C	≤ 0.5
A43G G68C	0.712
C31U A40G A42C G44A A45U	≤ 0.5
C11U A21G C24A	0.529
G18C C33G C49G	≤ 0.5
C29A U53A	0.51
G10U G12A A43C A69G	0.566
U7G A14G C22U G23A G38A C55A	≤ 0.5
C5G U8C G56A	0.723
U7A C24U C33A A65U	0.58
C11U C24U G44C C49A A69C	≤ 0.5
U26G C30A G68C	0.531
C4U C22A C27U A69U	0.512
G52A G56C A65U	≤ 0.5
A20C C31U A40G G52C G67C	≤ 0.5
G25A C66A	0.631
C4A C22U C27U	≤ 0.5
C11A A37G	0.566
C5U A21U U32A A40U C60G	0.694
C27A C62A	0.699
G38C G68A A70U	≤ 0.5
G25A U28A A65U	0.697
A15G A43U C46A	0.671
G48A G50C	1.07

Variant	yeast fitness
C5G C62G	0.791
C5U G9A G51C G52C	≤ 0.5
U28C C30A C49U	≤ 0.5
C11G A20U G38C G50A	0.569
G17A G41C	0.816
G6C C11G U35A	≤ 0.5
G18A C27G C49G C62G C66U A69C	≤ 0.5
A36G C61U	0.891
U13C U16C U26A	0.637
A21U A36C G38C	≤ 0.5
C31U C61U	0.93
C31A G68C	0.648
G10C C30U C31A	≤ 0.5
G25C C27U	0.773
C5G C27U A36U C60G	≤ 0.5
G17C C29U U32A C46U	≤ 0.5
C11U G41A A42G A70U	≤ 0.5
C34U C60G A70C	≤ 0.5
G10A U13A C24A C55G C62U	≤ 0.5
U2G U16C C27U U35C	≤ 0.5
G12C A69U	0.935
G17C C22G U26C U47A C66U	≤ 0.5
A20U G25C U47A C60G	≤ 0.5
